Compound activity as filed in PubChem BioAssay.
M5 antag – human M5 muscarinic receptor antagonists, primary screen, CHO cells, Fluo-8 calcium fluorescence; CHO-hM5 cells, ACh EC80; inhibition, % at 3 µM; actives 0.59% (n = 360,000);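 active = inhibition above a per-plate cutoff, the mean of that plate's test compounds plus 3 SD, cut at about 27% in these data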
Target sequence (P08912 whole entry, looked up): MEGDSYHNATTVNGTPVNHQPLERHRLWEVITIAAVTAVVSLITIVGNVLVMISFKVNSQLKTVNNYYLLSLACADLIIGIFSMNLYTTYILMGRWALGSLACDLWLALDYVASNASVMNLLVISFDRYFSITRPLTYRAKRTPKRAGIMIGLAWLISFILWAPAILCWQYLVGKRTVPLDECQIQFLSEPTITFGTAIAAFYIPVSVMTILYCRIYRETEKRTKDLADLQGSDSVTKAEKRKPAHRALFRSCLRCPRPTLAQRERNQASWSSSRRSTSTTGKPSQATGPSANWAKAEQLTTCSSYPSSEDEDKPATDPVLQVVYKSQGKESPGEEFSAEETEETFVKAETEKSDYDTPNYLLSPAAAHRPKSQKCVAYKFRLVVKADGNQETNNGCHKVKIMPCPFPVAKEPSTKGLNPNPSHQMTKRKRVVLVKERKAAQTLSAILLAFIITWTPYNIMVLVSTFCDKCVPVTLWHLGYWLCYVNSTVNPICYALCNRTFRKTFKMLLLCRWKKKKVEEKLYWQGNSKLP
CHRM1 agonist – human M1 muscarinic receptor agonists, primary screen, Fluo-8 calcium fluorescence, CHO-K1 cells, HTS | CHO-K1 hM1, agonist mode; 0% DMSO, 100% acetylcholine EC100 | activation, % at 3 µM | actives 0.33% (n = 360,000);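 active = activation above the run's mean compound activation plus 3 SD, cut at about 16% in these data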;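 also: peak over basal fluorescence ratio within a 140 s kinetic read after compound addition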
M1 antag – human M1 muscarinic receptor antagonists, primary screen, CHO-K1 cells, Fluo-8 calcium fluorescence, 1536-well. CHO-K1 hM1, ACh EC80 antagonist. inhibition, % at 3 µM. actives 1.3% (n = 360,000);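 active = percent inhibition above its own plate's cutoff, namely the mean of that plate's compound wells plus 3 SD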;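 also: peak over basal fluorescence ratio during 140 s after agonist addition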
M5 ag – human M5 muscarinic receptor agonists, primary screen, CHO-K1 cells, Fluo-8 calcium fluorescence. CHO-K1 hM5 cells; 0% DMSO wells, 100% maximal acetylcholine response. actives 0.19% (n = 360,000). Muscarinic acetylcholine receptor M5 (Homo sapiens), P08912. activation, % at 3 µM;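 active = activation above the run's mean over test compounds plus 3 SD, cut at about 23% in these data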;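 also: signal is peak over basal fluorescence ratio across the kinetic read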
CHRM1 PAM – human M1 muscarinic receptor positive allosteric modulators, primary screen, CHO-K1 cells, Fluo-8 calcium fluorescence, 1536-well; actives 0.088% (n = 360,000); Muscarinic acetylcholine receptor M1 (Homo sapiens), P11229; CHO-K1 hM1, ACh EC20; 0% = ACh EC20, 100% = maximal ACh; activation, % at 3 µM; in the data active = activation above about 19%, passing the limit was not always enough
CHRM5 PAM – human M5 muscarinic receptor positive allosteric modulators, primary screen, CHO-K1 cells, Fluo-8 calcium fluorescence; Muscarinic acetylcholine receptor M5 (Homo sapiens), P08912; CHO-K1 hM5, ACh EC20 PAM; 0% = ACh EC20, 100% = ACh EC100; activation, % at 3 µM; actives 0.3% (n = 360,000); AID 624038, 2012;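 active = activation above the run cutoff, the mean activation of all test compounds plus 3 SD, cut at about 18% in these data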
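System – CHO-K1 hM5 cells · Compound – 3 µM, single dose · Incubation – compound preincubation 140 s before EC20 acetylcholine addition · Technique – Fluo-8 calcium fluorescence · Measure – Max/basal fluorescence ratio as % of EC20–EC100 ACh window · Benchmarks – low control EC20 acetylcholine (0%), high control EC100 acetylcholine (100%) · Replication – singlicate, one well per test compound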
A number is an active result; n = inactive. Only some compounds are listed: those with a hit (about 2.1% of all), similar ones and a draw of the others.

SMILES | M5 antag | CHRM1 agonist | M1 antag | M5 ag | CHRM1 PAM | CHRM5 PAM
CC(C)(C)c1ccc(S(=O)(=O)N2CCN(CCC#N)CC2)cc1 | n | n | n | n | n | n
N#C/C(=C\c1ccccc1)C(=O)NNS(=O)(=O)c1ccc(Br)cc1 | n | n | n | n | n | 18.9
CCCc1nc2ccc(C)cn2c1Cc1cccc(F)c1 | n | n | n | n | n | n
Cc1ccc(NC(=S)NC2CCSc3ccccc32)cc1 (configuration not stated) | 49.3 | n | 78.9 | n | n | n
CCSc1nc2c(c(=O)n1Cc1ccccc1)SC(C)C2 (configuration not stated) | n | n | n | n | n | n
CC[C@@H](C)[C@@H]1CN([C@@H](C)CN2CCC[C@H]2CN2C(N)=NC[C@@H]2Cc2ccccc2)C(=N)N1CCc1ccc(Cl)c(Cl)c1 | n | n | 49.1 | n | n | n
COc1cccc(CN(C)C(=O)C(Cc2ccccc2)NC(=O)c2ccccc2)c1OC (configuration not stated) | n | n | 29 | n | n | n
COc1ccccc1OCC(=O)Nc1ccc(CSc2ccccc2)cc1C | n | n | n | n | n | 49
COc1ccc(CNc2ccc(Br)cc2)cc1 | n | n | n | n | n | n
COc1cc(C(=O)O/N=C2\CCCc3c2ccc(OC)c3[N+](=O)[O-])cc(OC)c1OC | n | n | 25 | n | n | n
COc1cccc(CN(C)C(=O)c2cc(-c3cccs3)nc3ccccc23)c1 | n | n | 54.0 | n | n | n
Cc1ccc(C)c(CN2C(=O)CSc3ccc(C(=O)NCCN4CCOCC4)cc32)c1 | n | n | n | n | n | n
COc1cccc(CN(C)C(=O)c2cccc(S(=O)(=O)N3CCN(c4ccccc4)CC3)c2)c1OC | n | n | n | n | n | n
Cc1nn2c(-c3ccc(F)cc3)ccnc2c1Cl | n | n | n | n | n | n
COc1ccc(C(=O)C2CCCN(S(=O)(=O)c3ccc(C(C)=O)cc3)C2)c(C)c1 (configuration not stated) | n | n | 43 | n | n | n
COc1ccc(C(=O)C(=O)c2ccc(OCCO)cc2)cc1 | n | n | n | n | 30.4 | n
O=C1COc2ccc(S(=O)(=O)CCC(=O)N3CCN(c4cccc(Cl)c4)CC3)cc2N1 | n | n | n | n | n | n
COc1ccc(CN2C(=O)c3ccccc3C2=O)cc1C(=O)O | n | n | n | n | n | n
NC(=O)c1cccc2c(=O)oc3ccccc3c12 | n | n | n | n | n | 19
CN(C(=O)CCc1ccccc1F)C1CCCN(Cc2ccccc2F)C1 (configuration not stated) | n | n | n | n | n | n
O=C(c1ccc(Cl)cc1)C1CCCN(Cc2ccc(Oc3ncccn3)cc2)C1 (configuration not stated) | n | n | 62 | n | n | n
Cc1cc(=O)n2nc(N3CCCC(C(=O)N4CCc5ccccc54)C3)sc2n1 (configuration not stated) | n | n | 96.7 | n | n | n
O=c1c2c(nc3nc(CCc4ccccc4)[nH]n13)CCC2 | n | n | n | n | n | 22
O=C(c1cccc(C(F)(F)F)c1)C1CCCN(Cc2cccc(OCCO)c2)C1 (configuration not stated) | n | n | 39 | n | n | n
COc1ccc2[nH]c(C)c(CN3CCC(C)CC3)c(=O)c2c1 | n | n | n | n | n | n
SMILES | M5 antag | CHRM1 agonist | M1 antag | M5 ag | CHRM1 PAM | CHRM5 PAM
CC(OC(=O)CCCN=C1NS(=O)(=O)c2ccccc21)C(=O)c1ccccc1 (configuration not stated) | n | 19 | n | 26 | n | n
O=C1CCCN1c1ccc(S(=O)(=O)NCCOc2ccccc2)cc1 | n | n | n | n | n | n
COc1cccc(N2CCN(C(=O)c3cccn4c(=O)c5c(C)c(C)sc5nc34)CC2)c1 | n | n | n | n | n | 19
CC1(C(=O)Nc2ccccc2)CCN1C(=O)Cc1ccc(-c2ccccc2)cc1 (configuration not stated) | n | n | n | n | n | n
COc1cc2nc(C3CCC3)nc(N3CCN(c4ccccc4OC)CC3)c2cc1OC | n | n | 66 | n | n | n
CC1C2CC(C/C2=N/NC(=O)c2cccs2)C1(C)C (configuration not stated) | n | n | n | n | n | n
COc1ccc(NS(=O)(=O)c2cccc(C(=O)NCCCN3CCOCC3)c2)cc1 | n | n | n | n | n | n
Cc1ccc2c(c1)c1c(n2CC(O)CN2CCCCC2C)CCCC1 (configuration not stated) | n | n | 41.7 | n | n | n
COc1cc2c(cc1OC)C(=Cc1ccc(N(C)C)cc1)C=C2 | n | n | n | n | n | n
Cn1c(=O)oc2cc(S(=O)(=O)CCC(=O)NCCc3ccccc3)ccc21 | n | n | n | n | n | n
Cc1nn(-c2ccc(NC(=O)c3ccncc3)cc2)c(C)c1Cl | n | n | 31.6 | n | n | n
COc1cc2[nH]c3c(N4CCN(c5ccc(Cl)cc5)CC4)ncnc3c2cc1OC | n | n | n | n | n | n
CC1CCCN(c2nc3nonc3nc2N2CCCC(C)C2)C1 (configuration not stated) | n | n | n | n | n | n
CCS(=O)(=O)c1ncc(Cl)c(C(=O)Nc2ccc(S(=O)(=O)N(C)c3ccccc3)cc2)n1 | n | n | 88 | n | n | n
Cc1ccc(-n2ncc3c2CCCC3NC(=O)c2ccoc2)cc1C (configuration not stated) | n | n | n | n | n | n
Cc1c([N+](=O)[O-])cc(C(=O)Nc2ccc3ncccc3c2)cc1[N+](=O)[O-] | n | n | n | n | n | n
CN1CCN(Cc2cccc(Oc3ccccc3)c2)CC1 | n | n | n | n | n | n
C=CC[n+]1ccc(/C=C2\C=Cc3cc(C)ccc3N2CC)c2ccccc21 | 35.0 | n | 43.6 | n | n | n
CCC1(c2ccccc2)NC(=O)N(CC(=O)N(CC(=O)Nc2ccccc2C(F)(F)F)Cc2ccco2)C1=O (configuration not stated) | n | 18.1 | n | n | n | n
COc1ccc(C(CNC(=O)c2cc3ccccc3cc2OC)N2CCCC2)cc1 (configuration not stated) | n | n | n | n | n | 20
C[n+]1c2cc(N)ccc2cc2ccc(N)cc21 | n | 204.7 | n | 43.6 | n | n
Cc1c(C(=O)OC(C)C(C)C[N+](C)(C)C)oc2ccccc12 (configuration not stated) | n | n | 99 | n | n | n
Cc1cc(NC(=O)Nc2ccccc2F)ccc1Br | 37 | n | n | n | n | n
O=C(Nc1csc([N+](=O)[O-])c1)Nc1ccccc1Cl | 45 | n | 41 | n | n | n
